Reference: ChEMBL document CHEMBL4680257, “Discovery of novel NF-кB inhibitor based on scaffold hopping: 1,4,5,6,7,8-hexahydropyrido[4,3-d]pyrimidine” (Eur J Med Chem, 2020)
pIC50: −log10 of the molar value. Activity calls are given as the source filed them. The rule behind the calls is not given here.

Assays:
RAW264.7 [1] = assay: Inhibition of NF-kappaB in mouse RAW264.7 cells assessed as reduction in LPS-induced JNK phosphorylation at 1 to 4 uM incubated for 1 hr followed by LPS stimulation and measured after 30 mins by Western blot analysis; format: cell-based; settings: dose 1-4 µM
Outline: (§1)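 RAW264.7 incubated 1 h with compound (1.0, 2.0, 4.0 µM), then LPS 1.0 µg/mL for 30 min before extraction. Lysates blotted to nitrocellulose and probed overnight at 4 °C for total and phospho forms of p65, IκBα, Akt, ERK1/2, JNK and p38; secondary antibody 2 h at room temperature. ECL detection, normalized to GAPDH, mean ± SD of triplicate tests.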

L02 = assay: Cytotoxicity against human L02 cells assessed as reduction in cell viability incubated for 24 hrs by MTT assay; format: cell-based; settings: L02, 24 h
Outline: (§2)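 Cells kept at 37 °C in 5% CO₂. HepG2 grown in DMEM with 10% serum; HHL-5, LO2 and SMMC-7721 in 1640 medium with 10% serum. Seeded, grown 24 h, then exposed 24 h to 10, 5, 2.5, 1.25, 0.625 and 0.3125 µg/mL. MTT (5 mg/mL) added for 4 h at 37 °C; formazan dissolved in DMSO, OD read at 570 nm. IC50 averaged from three replicates.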

HepG2 [2] = assay: Induction of apoptosis in human HepG2 cells assessed as increase in Caspase-3 expression incubated for 24 hrs by Western blot analysis; format: functional, cell-based; settings: dose 1-4 µM
Outline: (§3)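 HepG2 exposed to 1.0, 2.0 or 4.0 µM for 24 h. Lysates separated by electrophoresis and blotted onto nitrocellulose. Probed overnight at 4 °C with anti-Bcl-2, anti-BAX or anti-cleaved caspase-3, then 2 h at room temperature with anti-mouse/rabbit IgG. ECL detection, GAPDH as loading control; quantified from more than three separate experiments.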

RAW264.7 [3] = assay: Inhibition of NF-kappaB in mouse RAW264.7 cells assessed as reduction in LPS-induced p38 phosphorylation at 1 to 4 uM incubated for 1 hr followed by LPS stimulation and measured after 30 mins by Western blot analysis; format: cell-based; settings: dose 1-4 µM; outline: as §1
HepG2 [4] = assay: Cytotoxicity against human HepG2 cells assessed as reduction in cell viability incubated for 24 hrs by MTT assay; format: functional, cell-based; settings: HepG2, 24 h; outline: as §2
SMMC-7721 [5] = assay: Induction of apoptosis in human SMMC-7721 cells assessed as early apoptotic cells at 1 uM incubated for 24 hrs by annexin V-FITC and PI staining based flow cytometry analysis (reference value: 0.3 %); format: functional
Outline: (§4)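 Cells seeded at 2×10^5 per well and treated 24 h with 1.0, 2.0 or 4.0 µM, or DMSO. Harvested, washed twice in cold PBS, resuspended at 1×10^5 cells/mL in buffer. Stained with Annexin V-FITC plus propidium iodide for 15 min at room temperature in the dark, then analysed by flow cytometry.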

HepG2 [6] = assay: Induction of apoptosis in human HepG2 cells assessed as necrotic cells at 1 uM incubated for 24 hrs by annexin V-FITC and PI staining based flow cytometry analysis (reference value: 0.8 %); format: functional; outline: as §4
SMMC-7721 [7] = assay: Induction of apoptosis in human SMMC-7721 cells assessed as early apoptotic cells at 4 uM incubated for 24 hrs by annexin V-FITC and PI staining based flow cytometry analysis (reference value: 0.3 %); format: functional; outline: as §4
RAW264.7 [8] = assay: Inhibition of NF-kappaB in mouse RAW264.7 cells assessed as reduction in LPS-induced p65 phosphorylation incubated for 1 hr followed by LPS stimulation and measured after 30 mins by Western blot analysis; format: cell-based; settings: dose 1-4 µM; outline: as §1
SMMC-7721 [9] = assay: Induction of apoptosis in human SMMC-7721 cells assessed as necrotic cells at 1 uM incubated for 24 hrs by annexin V-FITC and PI staining based flow cytometry analysis (reference value: 1 %); format: functional; outline: as §4
HepG2 [10] = assay: Inhibition of NF-kappaB in human HepG2 cells assessed as reduction in TNFalpha-induced p65 nuclear translocation at 4 uM pretreated with TNFalpha for 15 mins followed by compound addition and measured after 2 hrs by DAPI staining based fluorescence microscopy; settings: time 135.0 min
RAW264.7 [11] = assay: Inhibition of NF-kappaB in mouse RAW264.7 cells assessed as reduction in LPS-induced p65 nuclear translocation at 4 uM pretreated with LPS for 15 mins followed by compound addition and measured after 2 hrs by DAPI staining based fluorescence microscopy; settings: time 135.0 min
SMMC-7721 [12] = assay: Induction of apoptosis in human SMMC-7721 cells assessed as late apoptotic cells at 4 uM incubated for 24 hrs by annexin V-FITC and PI staining based flow cytometry analysis (reference value: 5.4 %); format: functional; outline: as §4
SMMC-7721 [13] = assay: Induction of apoptosis in human SMMC-7721 cells assessed as late apoptotic cells at 1 uM incubated for 24 hrs by annexin V-FITC and PI staining based flow cytometry analysis (reference value: 5.4 %); format: functional; outline: as §4
HepG2 [14] = assay: Induction of apoptosis in human HepG2 cells assessed as decrease in Bcl-2 expression incubated for 24 hrs by Western blot analysis; format: functional, cell-based; settings: dose 1-4 µM; outline: as §3
RAW264.7 [15] = assay: Inhibition of NF-kappaB in mouse RAW264.7 cells assessed as reduction in LPS-induced IkappaBalpha phosphorylation incubated for 1 hr followed by LPS stimulation and measured after 30 mins by Western blot analysis; format: cell-based; settings: dose 1-4 µM; outline: as §1
HepG2 [16] = assay: Induction of apoptosis in human HepG2 cells assessed as necrotic cells at 4 uM incubated for 24 hrs by annexin V-FITC and PI staining based flow cytometry analysis (reference value: 0.8 %); format: functional; outline: as §4
HepG2 [17] = assay: Induction of apoptosis in human HepG2 cells assessed as early apoptotic cells at 4 uM incubated for 24 hrs by annexin V-FITC and PI staining based flow cytometry analysis (reference value: 0.2 %); format: functional; outline: as §4
SMMC-7721 [18] = assay: Cytotoxicity against human SMMC-7721 cells assessed as reduction in cell viability incubated for 24 hrs by MTT assay; format: functional, cell-based; settings: SMMC-7721, 24 h; outline: as §2
SMMC-7721 [19] = assay: Induction of apoptosis in human SMMC-7721 cells assessed as necrotic cells at 4 uM incubated for 24 hrs by annexin V-FITC and PI staining based flow cytometry analysis (reference value: 1 %); format: functional; outline: as §4
HepG2 [20] = assay: Induction of apoptosis in human HepG2 cells assessed as increase in Bax expression incubated for 24 hrs by Western blot analysis; format: functional, cell-based; settings: dose 1-4 µM; outline: as §3
RAW264.7 [21] = assay: Cytotoxicity against mouse RAW264.7 cells assessed as reduction in cell viability at 5 uM incubated for 24 hrs by MTT assay; format: cell-based; settings: raw264.7, 24 h
RAW264.7 [22] = assay: Inhibition of NF-kappaB in mouse RAW264.7 cells assessed as reduction in LPS-induced Akt phosphorylation at 1 to 4 uM incubated for 1 hr followed by LPS stimulation and measured after 30 mins by Western blot analysis; format: cell-based; settings: dose 1-4 µM; outline: as §1
HepG2 [23] = assay: Induction of apoptosis in human HepG2 cells incubated for 24 hrs by annexin V-FITC and PI staining based flow cytometry analysis; format: functional, cell-based; settings: dose 1-4 µM; outline: as §4
[24] = Cytotoxicity against human HHL-5 cells assessed as reduction in cell viability incubated for 24 hrs by MTT assay; format: cell-based; settings: HHL-5, 24 h; outline: as §2
RAW264.7 [25] = assay: Antiinflammatory activity against mouse RAW264.7 cells assessed as LPS-induced IL-6 at 5 uM pretreated for 2 hrs followed by LPS stimulation and measured after 22 hrs by ELISA relative to control (reference value: 0 %); format: functional; settings: time 24 hrs

For `Cl.NC1=NC(c2cccc(F)c2)C2=C(N1)/C(=C/c1cccc(F)c1)CN(S(=O)(=O)c1ccc(C(F)(F)F)cc1)C2` (stereo unspecified), the inhibition (RAW264.7 [1]) was “Active”, the pIC50 (L02) was 4.45 and the Activity (HepG2 [2]) was “Dose-dependent effect”. For the same compound, the inhibition (RAW264.7 [3]) was “Active”, the pIC50 (HepG2 [4]) was 5.68 and the Activity (SMMC-7721 [5]) was 3.2%. The Activity (HepG2 [6]) was 0.8%, the Activity (SMMC-7721 [7]) was 11.4% and the inhibition (RAW264.7 [8]) was “Dose-dependent effect”. The Activity (SMMC-7721 [9]) was 0.7%, the inhibition (HepG2 [10]) was “Active” and the inhibition (RAW264.7 [11]) was “Active”. The Activity (SMMC-7721 [12]) was 9.2%, the Activity (SMMC-7721 [13]) was 15.1% and the Activity (HepG2 [14]) was “Dose-dependent effect”. For the same compound, the inhibition (RAW264.7 [15]) was “Dose-dependent effect”, the Activity (HepG2 [16]) was 1.2% and the Activity (HepG2 [17]) was 49.8%. The pIC50 (SMMC-7721 [18]) was 5.62, the Activity (SMMC-7721 [19]) was 12.9% and the Activity (HepG2 [20]) was “Dose-dependent effect”. The Activity (RAW264.7 [21]) was “Non-Toxic”, the inhibition (RAW264.7 [22]) was “Active” and the Activity (HepG2 [23]) was “Dose-dependent effect”. The pIC50 [24] was 4.54 and the inhibition at 5 µM (RAW264.7 [25]) was 86.8%.
